Results: ChEMBL document CHEMBL1126127, “Nonprostanoid prostacyclin mimetics. 2. 4,5-Diphenyloxazole derivatives” (J Med Chem, 1992)

Experiment: Inhibition of ADP-induced human platelet aggregation.
Type: functional
In short: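 ADP-induced aggregation of human platelets measured in platelet-rich plasma by aggregometry. Protocol follows earlier reports. IC50 values come from a single experiment or from the mean of duplicates.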

IC50 | Structure (SMILES)
> 77 µM | O=C(O)c1cccc(OCCCCc2nc(-c3ccccc3)c(-c3ccccc3)o2)c1
> 100 µM | O=C(O)CCc1nc(-c2ccccc2)c(-c2ccccc2)o1 [OXAPROZIN]
> 80 µM | O=C(O)COc1ccccc1CCc1nc(-c2ccccc2)c(-c2ccccc2)o1
9 µM | O=C(O)COc1ccc(CCc2nc(-c3ccccc3)c(-c3ccccc3)o2)cc1
60 µM | O=C(O)COc1cccc(C#Cc2nc(-c3ccccc3)c(-c3ccccc3)o2)c1
> 76 µM | O=C(O)CCCOc1ccc(Cc2nc(-c3ccccc3)c(-c3ccccc3)o2)cc1
> 100 µM | O=C(O)CCCCc1nc(-c2ccccc2)c(-c2ccccc2)o1
> 77 µM | O=C(O)c1ccc(OCCCCc2nc(-c3ccccc3)c(-c3ccccc3)o2)cc1
16 µM | O=C(O)CCc1cccc(CCc2nc(-c3ccccc3)c(-c3ccccc3)o2)c1
1.4 µM | COc1c(CCc2nc(-c3ccccc3)c(-c3ccccc3)o2)cccc1OCC(=O)O
0.5 µM | COc1c(/C=C/c2nc(-c3ccccc3)c(-c3ccccc3)o2)cccc1OCC(=O)O
> 80 µM | O=C(O)COc1ccccc1/C=C/c1nc(-c2ccccc2)c(-c2ccccc2)o1
> 75 µM | COc1ccc(OCC(=O)O)cc1/C=C/c1nc(-c2ccccc2)c(-c2ccccc2)o1
> 91 µM | O=C(O)CCCCCCc1nc(-c2ccccc2)c(-c2ccccc2)o1
> 88 µM | O=C(O)CCCCCCCc1nc(-c2ccccc2)c(-c2ccccc2)o1
> 82 µM | O=C(O)COc1ccc(Cc2nc(-c3ccccc3)c(-c3ccccc3)o2)cc1
4.6 µM | O=C(O)CCCCOc1cccc(-c2nc(-c3ccccc3)c(-c3ccccc3)o2)c1
> 80 µM | O=C(O)CCCCCCCCCc1nc(-c2ccccc2)c(-c2ccccc2)o1
> 75 µM | O=C(O)CCCOc1cccc(/C=C/c2nc(-c3ccccc3)c(-c3ccccc3)o2)c1
0.18 µM | O=C(O)COc1cccc(/C=C\c2nc(-c3ccccc3)c(-c3ccccc3)o2)c1
> 76 µM | O=C(O)C(CCCCCCCc1nc(-c2ccccc2)c(-c2ccccc2)o1)C(=O)O
> 80 µM | O=C(O)CCCOc1ccccc1-c1nc(-c2ccccc2)c(-c2ccccc2)o1
> 75 µM | O=C(O)CCCOc1ccccc1/C=C/c1nc(-c2ccccc2)c(-c2ccccc2)o1
> 104 µM | O=C(O)CCCc1nc(-c2ccccc2)c(-c2ccccc2)o1
> 80 µM | O=C(O)CCc1cccc(OCc2nc(-c3ccccc3)c(-c3ccccc3)o2)c1
> 76 µM | O=C(O)CCCOc1cccc(Cc2nc(-c3ccccc3)c(-c3ccccc3)o2)c1
> 75 µM | COc1ccc(OCC(=O)O)cc1CCc1nc(-c2ccccc2)c(-c2ccccc2)o1

IC50 | Structure (SMILES)
1.5 µM | c1ccc(-c2nc(CCc3cccc(OCC4N=NN=N4)c3)oc2-c2ccccc2)cc1
> 75 µM | O=C(O)CCCOc1ccc(/C=C/c2nc(-c3ccccc3)c(-c3ccccc3)o2)cc1
> 75 µM | COc1ccc(CCc2nc(-c3ccccc3)c(-c3ccccc3)o2)cc1OCC(=O)O
13 µM | O=C(O)COc1cccc(/C=C/c2nc(-c3ccccc3)c(-c3ccccc3)o2)c1
80 µM | O=C(O)CCCOc1cccc(-c2nc(-c3ccccc3)c(-c3ccccc3)o2)c1
> 75 µM | COc1ccc(/C=C/c2nc(-c3ccccc3)c(-c3ccccc3)o2)cc1OCC(=O)O
8 µM | CCCCC[C@H](O)/C=C/[C@@H]1[C@H]2C/C(=C/CCCC(=O)O)O[C@H]2C[C@H]1O [EPOPROSTENOL]
9.6 µM | O=C(O)COc1cccc(CSc2nc(-c3ccccc3)c(-c3ccccc3)o2)c1
> 80 µM | O=C(O)c1cccc(OCCCc2nc(-c3ccccc3)c(-c3ccccc3)o2)c1
4 µM | CC(Oc1cccc(CCc2nc(-c3ccccc3)c(-c3ccccc3)o2)c1)C(=O)O (stereo not drawn)
2.5 µM | O=C(O)CCCCCCCCc1nc(-c2ccccc2)c(-c2ccccc2)o1
10 µM | O=C(O)COc1ccc(/C=C/c2nc(-c3ccccc3)c(-c3ccccc3)o2)cc1
1.2 µM | O=C(O)COc1cccc(OCc2nc(-c3ccccc3)c(-c3ccccc3)o2)c1
0.66 µM | O=C(O)/C=C/c1cccc(CCc2nc(-c3ccccc3)c(-c3ccccc3)o2)c1
> 84 µM | O=C(O)COc1cccc(-c2nc(-c3ccccc3)c(-c3ccccc3)o2)c1
> 80 µM | O=C(O)CCCOc1ccc(-c2nc(-c3ccccc3)c(-c3ccccc3)o2)cc1
> 82 µM | O=C(O)COc1cccc(Cc2nc(-c3ccccc3)c(-c3ccccc3)o2)c1
1.02 µM | O=C(O)CCCCCCCOc1nc(-c2ccccc2)c(-c2ccccc2)n1-c1ccccc1 [OCTIMIBATE]
> 77 µM | O=C(O)CCCCOc1ccccc1-c1nc(-c2ccccc2)c(-c2ccccc2)o1
2 µM | CC#CCC(C)[C@H](O)/C=C/[C@@H]1[C@H]2C/C(=C/CCCC(=O)O)C[C@H]2C[C@H]1O (stereo partly drawn) [ILOPROST]
40 µM | O=C(O)c1ccc(OCCCc2nc(-c3ccccc3)c(-c3ccccc3)o2)cc1
> 75 µM | O=C(O)CCCOc1ccccc1CCc1nc(-c2ccccc2)c(-c2ccccc2)o1
> 77 µM | O=C(O)CCCCOc1ccc(-c2nc(-c3ccccc3)c(-c3ccccc3)o2)cc1
> 74 µM | O=C(O)CCCCOc1ccccc1Cc1nc(-c2ccccc2)c(-c2ccccc2)o1
14 µM | O=C(O)/C=C/c1cccc(OCc2nc(-c3ccccc3)c(-c3ccccc3)o2)c1
> 75 µM | CC(C)(Oc1cccc(CCc2nc(-c3ccccc3)c(-c3ccccc3)o2)c1)C(=O)O
